# An excerpt weighted towards active compounds, which were near 1.7% of everything screened.
# Cneo AK release – Cryptococcus neoformans cell lysis inducers, primary screen, AK release luminescence, single concentration; actives 0.2% (n = 360,000); lysis activity, % at 15 µM; C. neoformans lysis, adenylate kinase release luminescence, 4 h; normalised: neutral wells 0, clomiphene wells 100;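 active = mean lysis activity across replicates of at least 80%, whatever share of replicates individually reach that level; inactive = mean lysis activity below 80%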
#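 Schedule: static 4 h at 37 °C with compound, 1 h detection; system: C. neoformans cells; benchmarks: Clomiphene as positive control; buffer or medium: fresh YPD medium; measure: luminescence rise reflecting yeast cell lysis; measured by: luminescent adenylate kinase detection reagent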
# Ecoli rRNA inh – reduced GFP signal of wild-type E. coli, primary screen, bacterial rRNA inhibitor project, GFP/RFP fluorescence, OD600, single point | E. coli WT GFP vs humanized-ribosome RFP mutants, 24 h; hits give low values; DMSO median 0, no signal -100 | GFP signal change (wild-type ribosome), % (no concentration beside the values) | actives 1.6% (n = 350,000) | AID 720706, 2013;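 active = significant combined selectivity score with lowered wild-type GFP, culture density cut under 30%, mutant RFP and density less affected; inactive = any of these conditions unmet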
# CaV13 FRET inh – Disruptors of the CACNA1D IQ motif to Ca2+-dependent inactivation inhibitor domain association, primary screening, Förster resonance energy transfer in intact living …; actives 0.098% (n = 340,000); HEK cells, CFP/YFP FRET ICDI-IQ, plate reader, 10 min; percent FRET-ratio fall versus neutral wells; inhibition, % at 12.3 µM;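 active = mean replicate inhibition of at least 30% and at least 1% of replicates passing that level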;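 note: 0% = median of the neutral control wells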
# CFTR F508del cor – F508del CFTR correction, initial screen, CFBE line, single point | actives 0.36% (n = 350,000) | activity (quench increase), % at 7.58 µM | AID 720511, 2013 | CFBE cells, YFP halide quenching; stimulated with forskolin plus potentiator P3; % fluorescence drop versus neutral controls;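 active = mean added fluorescence quench of at least 8% versus neutral control, with both replicates also reaching 8%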;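 note: cells transiently co-express mutant CFTR-F508del with the halide-sensitive YFP; corrector assay measuring rescue of mutant channel to the surface after 24 h compound exposure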
# The depositor's hits bear a star; / = no result shown.
SMILES,Cneo AK release,Ecoli rRNA inh,CaV13 FRET inh,CFTR F508del cor
COC(=O)C1=C(C)NC(C)=C(C(=O)OC)C1c1ccc(C)o1,3,/,-16,-3
CN(C)C(=O)[C@@H]1[C@@H](CO)[C@@H]2Cn3c(ccc(-c4ccncc4)c3=O)[C@H]1N2CC1CC1,0,1,/,/
COC(=O)C[C@@H]1C[C@@H]2c3cc(NC(=O)Nc4ccc(F)cc4)ccc3O[C@@H]2[C@H](CO)O1,-2,-2,/,-2
CSc1ccc2c(c1)C(N1CCN(C)CC1)Cc1ccc(F)cc1S2 (stereo not drawn),3,-48*,-5,-2
CN1c2ccc(-c3ccc(F)cc3)cc2[C@@H]2[C@@H](CCN2C(=O)C2CCOCC2)[C@@H]1CO,81*,-6,/,2
C[C@H](CO)N1C[C@H](C)[C@H](CN(C)S(=O)(=O)c2cccs2)Oc2c(NC(=O)c3ccncc3)cccc2C1=O,60,0,/,1
COc1ccc(/C=N/NC(=O)CCSc2nc3ccccc3s2)cc1,/,-26*,-3,/
C[C@@H]1CN([C@@H](C)CO)C(=O)c2cc(-c3cccc(F)c3)cnc2O[C@H]1CN(C)Cc1ccccn1,2,1,/,3
COc1ccc(-c2csc(NC(=S)NC(=O)/C=C/c3ccco3)n2)cc1OC,/,-14,-4,9.7*
CCC(C)NC(=O)C(CCSC)NC(=O)c1ccccc1 (stereo not drawn),/,/,-5,/
COc1ccc(CSC2=C(C#N)C(=O)NC3(CCCCC3)S2)cc1,-3,-28*,-5,6
C[C@H](NC(=O)C[C@H]1C[C@H]2c3cc(NC(=O)Cc4ccncc4)ccc3O[C@H]2[C@@H](CO)O1)c1ccccc1,-3,0,/,-1
CNC(=O)COC(=O)c1cc(-c2ccccc2)nn1-c1ccccc1,0,-27*,-3,-3
COc1cccc(C(=O)NC(=S)Nc2ccc(N3CCCC3)cc2)c1,45,/,/,/
COCC(=O)Nc1ccc2c(c1)[C@H]1C[C@@H](CC(=O)NCc3ccc(-c4ccccc4)cc3)O[C@H](CO)[C@H]1O2,0,-10,/,0
N#Cc1ncn(C2OC(CO)C(O)C2O)c1N (stereo not drawn),/,14,-5,10.0*
COc1cc(C(=O)NCC2CCCO2)ccc1OCc1ccc(Cl)cc1 (stereo not drawn),-1,4,-6,11*
N#C[C@@H]1[C@H](c2ccc(-c3cccc(F)c3)cc2)[C@H](CO)N1C(=O)NC1CCCC1,1,-4,/,8.6*
O=C(COc1ccc2ccccc2c1Br)N1CCOCC1,0,/,/,/
COc1cccc(CNc2ccc3c(c2)ncn3C(C)C)c1OC,-3,-21*,-6,-2
CCN(CC)c1ccc(NC(=O)CSc2nc(C)cc(=O)[nH]2)cc1,-2,-14*,-6,1
CO[C@H]1CN(C)C(=O)c2cc(NS(C)(=O)=O)ccc2OC[C@H](C)N(CC2CCCCC2)C[C@H]1C,36,0,/,-2
COc1ccc(-c2c(C(=O)c3ccccc3)[nH]c(N)c2C(=O)NCc2ccccc2)cc1OC,/,-36*,-3,-1
CCOc1ccc(C(=O)NCC(=O)N2CCN(Cc3ccccc3)CC2)cc1,-1,1,-7,10.0*
COc1cccc(S(=O)(=O)N[C@H]2CC[C@@H](CCn3cc(-c4ccc(F)cc4)nn3)O[C@H]2CO)c1,0,-3,/,-1
SMILES,Cneo AK release,Ecoli rRNA inh,CaV13 FRET inh,CFTR F508del cor
Cc1ccc(C(=O)Nc2ccc(N3CCCC3)cc2)c(C)c1,/,-36*,-5,0
CCOc1cccc(C(=O)Nc2ccc(N(CC)CC)cc2)c1,-8,/,-4,/
O=C(NCC1CCCO1)c1nn2c(C(F)(F)F)cc(-c3cccs3)nc2c1Cl (stereo not drawn),0,12,-47,2
N#C[C@H]1[C@@H](c2ccccc2)[C@@H](CO)N1C(=O)Cc1ccccc1,101*,3,/,0
CCCNC(=O)N1[C@H](C#N)[C@H](c2ccc(C#Cc3ccc(F)cc3)cc2)[C@H]1CO,-4,-55,/,3
C[C@H](CO)N1C[C@H](C)[C@H](CN(C)CC2CCCCC2)Oc2c(NC(=O)C3CCCCC3)cccc2C1=O,0,1,/,0
